SR-BI DiI inh: blocks mouse SR-BI lipid uptake from DiI-HDL; ldlA[mSR-BI] CHO cells, DiI-HDL uptake fluorescence, 3 h; 320,000 tested, 0.96% active; inhibition, % at 12.5 µM; AID 488896;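 active = mean replicate inhibition of at least 70% and a set share of replicates each scoring 70 or more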;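 note: 0% = median of neutral control wells and 100% = median of positive control wells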
Target sequence (Q61009 whole entry, looked up): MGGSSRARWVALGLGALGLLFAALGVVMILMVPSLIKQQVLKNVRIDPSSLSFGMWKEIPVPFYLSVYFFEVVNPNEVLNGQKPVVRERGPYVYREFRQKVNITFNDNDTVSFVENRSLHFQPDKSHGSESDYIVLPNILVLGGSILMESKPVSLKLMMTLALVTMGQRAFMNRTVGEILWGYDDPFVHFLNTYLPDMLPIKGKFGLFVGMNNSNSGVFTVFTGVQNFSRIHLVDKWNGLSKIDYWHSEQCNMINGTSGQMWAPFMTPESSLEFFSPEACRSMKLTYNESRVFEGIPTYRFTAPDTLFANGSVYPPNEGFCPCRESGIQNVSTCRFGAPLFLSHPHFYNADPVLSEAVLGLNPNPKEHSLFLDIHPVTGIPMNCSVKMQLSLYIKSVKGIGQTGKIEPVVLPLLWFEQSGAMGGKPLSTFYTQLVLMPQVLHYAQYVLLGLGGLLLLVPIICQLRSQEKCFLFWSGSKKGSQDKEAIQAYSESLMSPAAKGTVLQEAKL
Vif inh: blocks HIV Vif function. HEK293T cells, Vif self-association by quenched fluorescence, imaging, 24 h. inhibition, % at 7.49 µM. 340,000 tested, 0.35% active. AID 602346; in the data active = inhibition above about 50%, passing the limit was not always enough
C2C12 statin: protects C2C12 myotubes from simvastatin toxicity. AID 602340. rescue of ATP level, % at 7.49 µM. 330,000 tested, 0.78% active. ATP luminescence, 48 h; scaled: DMSO 0, geranylgeraniol control 100;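 active = mean ATP rescue above about 67%, or every replicate alone reaching that limit, limit read from the data, passing the limit was not always enough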;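 note: myotubes were challenged with 10 µM simvastatin during compound exposure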
SR-BI DiI-HDL act: SR-BI HDL lipid transfer activation | CHO ldlA[mSR-BI] cells, DiI-HDL uptake fluorescence, 3 h; 100 = double the neutral-control signal | activation, % at 12.5 µM | 320,000 tested, 0.096% active | AID 504775;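 active = mean replicate activation of at least 60% and every replicate at or above 60%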;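 note: 0% = median plate neutral-control signal and 100% = twice that signal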
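Test system: SR-BI-overexpressing, LDLR-lacking CHO cells; Also added: labelled HDL, 10 µg/mL; Measured by: bottom-read cell fluorescence after medium removal, ex 550/em 595 nm; Timing: 3 h uptake period with compound, 37 °C; Buffer or medium: F12, 0.5% BSA, 25 mM HEPES; Doses: single compound concentration, delivered by pin transfer.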
Active calls of the source: *; . = no result shown. Rows were chosen to be rich in hits. Some 1.7% of all compounds tested hit in one or more screens of this group.

SMILES	SR-BI DiI inh	Vif inh	C2C12 statin	SR-BI DiI-HDL act
COc1ccc(-c2cc(C(=O)N/N=C/c3ccc4c(c3)OCO4)c3ccccc3n2)c(OC)c1	47	-10	-7	-47
Cc1ccc(NC(=O)c2ccc3ccccc3n2)cc1S(=O)(=O)N1CCOCC1	95*	-8	-2	-95
C[C@H](CO)N1C[C@H](C)[C@@H](CN(C)Cc2ccc3c(c2)OCO3)OCCCC[C@H](C)Oc2ccc(NC(=O)CCCN(C)C)cc2C1=O	.	.	32	.
COc1ccc2cc(C(c3nnnn3C3CCCCC3)N3CCCCCC3)c3nnnn3c2c1 (configuration not stated)	80*	0	5	-80
CO[C@H]1CC[C@H]2CCN(C)C(=O)CCCN(C)C(=O)c3cccc(C#N)c3OC[C@H]1O2	.	.	-6	.
Cn1nnnc1Sc1ncnc2scc(-c3ccc(F)cc3)c12	-17	52*	-4	17
C[C@@H]1CN([C@@H](C)CO)C(=O)Cc2cc(NC(=O)C3CCCCC3)ccc2O[C@@H]1CN(C)Cc1ccc(C(F)(F)F)cc1	.	.	4	.
O=c1ccnc(NCCc2ccccc2)[nH]1	7	-2	99*	-7
Nc1ccc2c(c1)Cc1cc([N+](=O)[O-])ccc1-2	26	4	.	-26
CCOC(=O)c1c(NC(=O)c2ccc(C)cc2)sc2c1CC(C)(C)OC2	66	.	13	-66
CCOc1ccc(C(=O)Nc2nnc(NC(=S)Nc3ccccc3)s2)cc1	85*	-1	10	-85
O=C(CSCc1ccc(Cl)cc1)N1CCOCC1	-10	.	2	10
Cc1cccc(C(=O)Nc2nnc(-c3ccc(C(C)(C)C)cc3)s2)c1	-5	1	83*	5
O=C(C[C@H]1CC[C@@H]2[C@H](COC[C@@H](O)CN2Cc2cccc(Cl)c2)O1)N1CCCCC1	.	.	39	.
CCOc1ccc(C(=O)Nc2ccc(N3CCN(C(C)=O)CC3)cc2)cc1[N+](=O)[O-]	72*	3	.	-46
Cc1c(C(=O)Nc2ccc(F)cc2)oc2ccc(S(=O)(=O)N3CCCC3)cc12	19	11	-3	-19
CCOC(=O)c1ccc(NC(=O)CSc2n[nH]c(-c3ccncc3)n2)cc1	.	-4	13	.
CC(=O)c1sc(NC(=O)c2cc(-c3ccccc3)nn2-c2ccccc2)nc1C	80*	-12	18	-80
C[C@@H]1CN([C@H](C)CO)C(=O)Cc2cc(NC(=O)CCCCCC(=O)Nc3ccccc3N)ccc2O[C@H]1CN(C)Cc1ccccc1	.	.	39	.
Cc1cc(C(=O)Nc2sc3c(c2C#N)CCCCC3)cs1	79*	-3	.	-79
C[C@H](CO)N1C[C@H](C)[C@H](CN(C)S(=O)(=O)c2cccs2)Oc2c(NS(=O)(=O)c3ccc(F)cc3)cccc2C1=O	.	.	18	.
CCOc1cccc(/C=N/NC(=O)c2ccc3c(c2)OCCO3)c1O	87*	-21	27	-87
C[C@H](CO)N1C[C@H](C)[C@@H](CN(C)Cc2ccc(Oc3ccccc3)cc2)Oc2ccc(NC(=O)Cc3cn(C)c4ccccc34)cc2CC1=O	.	.	114*	.
O=C(Nc1ccccc1)N1CCCCN2[C@@H](CO)[C@@H](c3ccc(-c4ccncc4)cc3)[C@@H]2C1	.	.	-67	.
CN(C)C(=O)c1cccc(-c2ccc3c(c2)[C@H]2[C@H](CCN2C(=O)C2CCCCC2)[C@@H](CO)N3)c1	.	.	10	.
SMILES	SR-BI DiI inh	Vif inh	C2C12 statin	SR-BI DiI-HDL act
O=C(O)C[C@H]1C[C@H]2c3cc(NC(=O)NC4CCCCC4)ccc3O[C@H]2[C@@H](CO)O1	.	.	2	.
CN(C(=O)c1ccccc1)C1c2c(ccc3ccccc23)OCC1CO (configuration not stated)	-25	-11	16	25
O=C(NCc1ccccc1F)C1CCN(C(=O)c2sccc2-n2cccc2)CC1	69	10	.	-69
COc1cc(OC)c(C(=O)NC2CCCc3ccccc32)cc1OC (configuration not stated)	14	43	-6	-14
CNC[C@H]1Oc2ccc(NS(=O)(=O)c3ccc(F)cc3)cc2C(=O)N([C@H](C)CO)C[C@@H]1C	.	.	24	.
COc1ccc(-c2[nH]c(-c3ccc(SC)cc3)nc2SCC(=O)Nc2nccs2)cc1	87*	-2	.	-87
O=C(Nc1ccc2c(c1)OCO2)c1ccc2nc[nH]c2c1	3	5	86*	-3
CCSCCOC(=O)C1=C(C)NC(=O)NC1c1cc(OC)ccc1OC (configuration not stated)	-3	-1	99*	3
COc1ccc(C(=O)N2CCN(CCNC(=O)C(=O)Nc3ccc(Br)cc3)CC2)cc1	21	-23	.	-21
CCC(=O)N(C)C[C@H]1Oc2cc(C#CC3CCCC3)ccc2S(=O)(=O)N([C@@H](C)CO)C[C@@H]1C	.	.	-12	.
CCOC(=O)COn1c(=O)c(-c2ccccc2)[n+]([O-])c2ccccc21	-9	76*	1	9
Cc1ccc(C)c2sc(NC(=O)c3ccc(N4CCCCC4)c([N+](=O)[O-])c3)nc12	71*	17	-97	-71
C[C@H](CO)N1C[C@H](C)[C@@H](CN(C)Cc2cncnc2)Oc2cc(C3=CCCC3)ccc2S1(=O)=O	.	.	-11	.
Cn1nnnc1SCCOc1ccc(C#N)cc1	15	13	116*	-15
C[C@H]1CN([C@@H](C)CO)C(=O)Cc2cc(NC(=O)Nc3ccc4c(c3)OCO4)ccc2O[C@H]1CN(C)S(=O)(=O)c1cn(C)cn1	.	.	-10	.
COc1ccc(NC(=O)Nc2ccc3c(c2)C(=O)N([C@@H](C)CO)C[C@@H](C)[C@H](CN(C)C(=O)Nc2ccccc2)O3)cc1	.	.	2	.
Cc1ccccc1NC(=O)c1onc2c1CCCC2	-2	-10	140*	2
CC(=O)N(C)C[C@H]1Oc2cc(-c3cccc(F)c3)ccc2S(=O)(=O)N([C@H](C)CO)C[C@H]1C	.	.	-27	.
O=C1C(SC(F)(F)C(F)F)=C(C(F)(F)F)OC2C3C=CC(C3)C12 (configuration not stated)	-2	-4	107*	2
COc1ccc(CN2CCN(C(=O)C3CCN(S(=O)(=O)c4cccs4)CC3)CC2)c(OC)c1OC	76*	-1	.	-76
Cc1cc(C)cc(NC(=O)C2C3C=CC(O3)C2C(=O)O)c1 (configuration not stated)	-14	51*	-7	14
C=C(C)C(=O)OCCCCCCOc1ccc(C(=O)O)cc1	-11	0	97*	.
COc1ccc(S(=O)(=O)Nc2ccc3c(c2)CC(=O)N([C@H](C)CO)C[C@@H](C)[C@H](CN(C)Cc2ccccc2)O3)cc1	.	.	72*	.
COc1ccc(/C=C(/NC(=O)c2ccccc2)C(=O)N/N=C/c2sccc2C)cc1	78*	0	.	-78
CNC(=O)c1c(NC(=O)c2ccc(N3C(=O)CCC3=O)cc2)sc2c1CCCC2	87*	2	-14	-87
COC(=O)c1ccc(NC(=O)CSc2n[nH]c(-c3ccncc3)n2)cc1	.	8	77*	.
CCN1C(=O)c2cccc3c(S(=O)(=O)Nc4nc(C)cs4)ccc1c23	4	60*	35	-4
COc1ccccc1N(Cc1ccccc1)S(=O)(=O)c1cccc(C(=O)NC2CC(C)(C)NC(C)(C)C2)c1	-14	23	15	14
COc1ccc(NC(=O)c2cc(C)nc3ccccc23)cc1S(=O)(=O)N1CCOCC1	32	28	-2	-32
